The text below walks through data of ChEMBL document CHEMBL1149845, “Synthesis, cytotoxic activities and structure-activity relationships of topoisomerase I inhibitors: indolizinoquinoline-5,12-dione derivatives” (Bioorg Med Chem, 2008).

Where only a bound is given, the exact number is not on record here.

Assay [1] relates to MCF7. Kind of assay: Cytotoxicity against human MCF7 cells after 2 days by MTT assay. As to conditions: MCF7, 48 h. The class given is functional, cell-based. The gist of the method: (§1)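 Cells grown in RPMI-1640 with 10% FBS, penicillin 100 U/mL and streptomycin 100 µg/mL at 37 °C, 5% CO2, passage 3–6. Exponential-phase cells seeded at 5 × 10⁴–1 × 10⁵ cells/ml, grown overnight, then exposed for 2 days to compounds predissolved in DMSO at selected concentrations. Viability read by MTT.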

Assay [2] has as its system NCI-H460. Kind of assay: Cytotoxicity against human NCI-H460 cells after 2 days by MTT assay. It counts as functional, cell-based. As to conditions: NCI-H460, 48 h. The procedure, abridged:
as §1

Assay [3] concerns HL-60. In words: Cytotoxicity against human HL60 cells after 2 days by MTT assay. It counts as functional, cell-based. As to conditions: HL-60, 48 h. The procedure, abridged: as §1
Assay [4] can be described thus: Cytotoxicity against human GLC82 cells after 2 days by MTT assay. The class given is functional, cell-based. As to conditions: GLC82, 48 h. The procedure, abridged:
as §1
Background: Formazan colour is commonly taken as a measure of viable cells.

For assay [5], the species on record is Bos taurus. In words: Inhibition of calf thymus topoisomerase 1-mediated supercoiled plasmid DNA relaxation at 125 uM.
Assay [6] is filed under the species Bos taurus. In words: Inhibition of calf thymus topoisomerase 1-mediated supercoiled plasmid DNA relaxation at 0.2 uM. The gist of the method: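 Calf thymus TOP1 relaxation of 0.5 µg pBR322 in 20 µL buffer (20 mM Tris pH 7.5, 0.1 mM EDTA, 10 mM MgCl2, 50 µg/mL acetylated BSA, 100 mM KCl), compound from DMSO. Started by adding DNA, 30 min at 37 °C, stopped with loading buffer. 1% agarose gel in Tris-borate/EDTA at 5 V/cm, ethidium bromide stain. Supercoiled DNA quantified densitometrically.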

For the compound `CCOC(=O)c1c2c(n3cccc(O)c13)C(=O)c1ncccc1C2=O`, the 50% inhibitory concentration (IC50) in assay [1] was > 25 µM; in assay [2] it was > 25 µM; in assay [3], > 25 µM; in assay [4], 7.2 µM.
For `CC(=O)c1c2c(n3cccc(Br)c13)C(=O)c1ncccc1C2=O`, the IC50 in assay [1] is 11.7 µM; in assay [2], 2.15 µM; in assay [3] it was 0.21 µM; in assay [4], 2.01 µM.
Consider `CCOC(=O)c1c2c(n3cccc(C)c13)C(=O)c1ncccc1C2=O`, for which the IC50 was 14.5 µM in assay [1], 0.22 µM in assay [3] and 1.83 µM in assay [4].
For the compound `CC(=O)c1c2c(n3cccc(F)c13)C(=O)c1ncccc1C2=O`, the IC50 in assay [1] is 2.31 µM; in assay [2], < 0.25 µM; in assay [3], 0.17 µM; in assay [4], 5.26 µM.
As to `CCOC(=O)c1c2c(n3cccc(C)c13)C(=O)c1cccnc1C2=O`, the IC50 in assay [1] is > 25 µM; in assay [3], 11.7 µM; in assay [4], 9.27 µM.
On to `CC(=O)c1c2c(n3cccc(Cl)c13)C(=O)c1ncccc1C2=O`, for which the half-inhibitory concentration (IC50) in assay [1] came to 7.83 µM; in assay [2], 0.23 µM; in assay [3], 0.19 µM; in assay [4], 6.85 µM.
Consider `CC(=O)c1c2c(n3cccc(O)c13)C(=O)c1cccnc1C2=O`, for which the IC50 in assay [2] was > 25 µM; in assay [3], > 25 µM; in assay [4], 16.3 µM.
For the compound `CCOC(=O)c1c2c(n3cccc(O)c13)C(=O)c1cccnc1C2=O`, the 50% inhibitory concentration (IC50) in assay [1] is > 25 µM; in assay [2], 23.3 µM; in assay [3] it was > 25 µM; in assay [4], 23.8 µM.
For the compound `CCOC(=O)c1c2c(n3cccc(Br)c13)C(=O)c1cccnc1C2=O`, the IC50 in assay [1] was determined as 20.8 µM; in assay [2], 2.4 µM; in assay [3] it was 11.5 µM; in assay [4] it was 1.1 µM.
For the compound `CCOC(=O)c1c2c(n3cccc(F)c13)C(=O)c1cccnc1C2=O`, the IC50 in assay [1] amounted to 6.2 µM; in assay [2], 1.2 µM; in assay [3], 5.51 µM; in assay [4], 1.7 µM.
In the case of `CCOC(=O)c1c2c(n3ccccc13)C(=O)c1ncccc1C2=O`, the IC50 was 0.96 µM in assay [1], < 0.25 µM in assay [2], 0.88 µM in assay [3] and < 0.25 µM in assay [4].
Regarding `CC(=O)c1c2c(n3cccc(N)c13)C(=O)c1ncccc1C2=O`, the IC50 is > 25 µM in assay [1], > 25 µM in assay [2], 22.3 µM in assay [3] and 12.2 µM in assay [4].
Turning to `CC(=O)c1c2c(n3cccc(F)c13)C(=O)c1cccnc1C2=O`, the IC50 in assay [1] was found to be 9.28 µM; in assay [2], 6.75 µM; in assay [3] it was 1.39 µM; in assay [4] it was 12.7 µM.
Regarding `CCOC(=O)c1c2c(n3ccccc13)C(=O)c1ccccc1C2=O`, the IC50 in assay [1], in assay [3] and in assay [4] was > 25 µM in each case.
On to `CCOC(=O)c1c2c(n3cccc(Cl)c13)C(=O)c1cccnc1C2=O`, for which the IC50 in assay [1] stood at 19.9 µM; in assay [2] it was 2.2 µM; in assay [3] it was 15.4 µM; in assay [4], 9.73 µM.
For `O=C1c2cc3ccccn3c2C(=O)c2cccnc21` the same measures were 20.2 µM, 12.3 µM, 14.7 µM and 16.7 µM.
Consider `CC[C@@]1(O)C(=O)OCc2c1cc1n(c2=O)Cc2cc3ccccc3nc2-1`, for which, in assay [5], the inhibition is 81.3%.
Take `CC(=O)c1c2c(n3cccc(Cl)c13)C(=O)c1cccnc1C2=O`: the half-maximal inhibitory concentration (IC50) came to 16.1 µM in assay [1], 1.5 µM in assay [2], 2.2 µM in assay [3] and 16.1 µM in assay [4].
For the compound `CCOC(=O)c1c2c(n3cccc(N)c13)C(=O)c1ncccc1C2=O`, the 50% inhibitory concentration (IC50) in assay [1] came to 20.9 µM; in assay [2], 17.6 µM; in assay [3] it was 16.4 µM; in assay [4], 23.4 µM.
Taken in the same sequence, the figures for `CC(=O)c1c2c(n3ccccc13)C(=O)c1cccnc1C2=O` were 12.7 µM, 1.4 µM, 14.7 µM and 1.9 µM.
Taken in the same sequence, the figures for `CC(=O)c1c2c(n3cccc(O)c13)C(=O)c1ncccc1C2=O` were 17.6 µM, 24.9 µM, > 25 µM and 19.5 µM.
For `Cc1c2c(n3ccccc13)C(=O)c1cccnc1C2=O` the same measures were > 25 µM, > 25 µM, > 25 µM and 21.5 µM.
With `CCOC(=O)c1c2c(n3ccccc13)C(=O)c1cccnc1C2=O`, the IC50 turned out to be 6.38 µM in assay [1], 1.9 µM in assay [2], 14.5 µM in assay [3] and 2.4 µM in assay [4].
Taken in the same sequence, the figures for `CC(=O)c1c2c(n3cccc(Br)c13)C(=O)c1cccnc1C2=O` were 12.4 µM, 0.2 µM, 1.56 µM and 4.68 µM.
Taken in the same sequence, the figures for `CCOC(=O)c1c2c(n3cccc(N)c13)C(=O)c1cccnc1C2=O` were > 25 µM, 19 µM, > 25 µM and 23.5 µM.
Turning to `CCOC(=O)c1c2c(n3cccc(Br)c13)C(=O)c1ncccc1C2=O`, the IC50 was 10.3 µM in assay [1], 2 µM in assay [2], 9.32 µM in assay [3] and < 0.25 µM in assay [4].
Taken in the same sequence, the figures for `CCOC(=O)c1c2c(n3cccc(F)c13)C(=O)c1ncccc1C2=O` were 7.01 µM, < 0.25 µM, 1.37 µM and < 0.25 µM.
`CC(=O)c1c2c(n3ccccc13)C(=O)c1ncccc1C2=O`: the IC50 is 7.92 µM in assay [1], < 0.25 µM in assay [2], 0.86 µM in assay [3] and < 0.25 µM in assay [4].
Regarding `CC(=O)c1c2c(n3cccc(N)c13)C(=O)c1cccnc1C2=O`, the IC50 in assay [1] is > 25 µM; in assay [2], 10.3 µM; in assay [3] it was 15.8 µM; in assay [4] it was 10.3 µM.
Regarding `CCOC(=O)c1c2c(n3cccc(Cl)c13)C(=O)c1ncccc1C2=O`, the inhibition in assay [6] was determined as 5.8%; in assay [5], 100%. The IC50 in assay [1] is 7.37 µM; in assay [2] it was 2.1 µM; in assay [3], 6.52 µM; in assay [4], < 0.25 µM.
On to `Cc1c2c(n3ccccc13)C(=O)c1ncccc1C2=O`, for which the IC50 in assay [1] was > 25 µM; in assay [2] it was 12.2 µM; in assay [3], 12.5 µM; in assay [4], 14.2 µM.
For `O=C1c2cccnc2C(=O)c2c1cc1ccccn21` the same measures were > 25 µM, 15.6 µM, 17 µM and 11.5 µM.

The IC50 is the midpoint of a concentration-inhibition curve. A lower IC50 goes with greater potency. The term inhibition denotes the percentage by which the read-out fell short of the control. High values mean a strong effect, low ones a weak effect.
